Source: PubChem (several laboratories)
b-catenin transl: beta-catenin nuclear translocation modulation; nuclear translocation activity, % at 5 µM; HeLa beta-catenin nuclear translocation, immunofluorescence imaging; AID 1665; actives 0.3% (n = 190,000);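 active means nuclear translocation activity above 50% at 5 µM, with a well cell count of 50 or more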;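 further: per-cell ratio of nuclear to cytoplasmic median beta-catenin stain intensity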
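Test system: human HeLa cell line; Doses: 5 µM primary, 0.02–20 µM confirmation; Incubation: 24 h compound exposure, 37°C; Detection: beta-catenin immunofluorescence imaging with DAPI; Read-out: beta-catenin nuclear/cytoplasmic ratio, % activation.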
L major viab: reduces viability of Leishmania major promastigotes; resazurin fluorescence viability; inhibition, % at 10 µM; actives 9% (n = 200,000); in the data active means inhibition above about 50%;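 further: promastigotes grown with compound for 44 hours at 28 °C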
CHOP inhibitor: CHOP inhibition in unfolded protein response; inhibition, % at 10 µM; actives 3.8% (n = 220,000); CHO-K1 CHOP-promoter luciferase, tunicamycin-induced, 15-18 h; AID 2732;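 active means compounds that reduced the stress-induced luciferase reporter signal by more than about 70% of percent inhibition, limit read from the data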
Autophagy mod: alters autophagy in cells; actives 0.98% (n = 190,000); calls only at 10 µM (by protocol); MEF GFP-LC3 puncta imaging; test concentration mostly 10 µM;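 active means percentage of spot-positive cells more than 3 SD above its plate mean, without a fluorescence outlier flag or 80% toxicity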
Dynein transport: dynein cargo transport inhibition. z-score, hits read low. actives 0.47% (n = 220,000). AID 1381. 3617.4 mouse cells, GR-EGFP nuclear translocation imaging; test concentration mostly 20 µM; stimulated with dexamethasone, 1 µM; hits give low values;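 active means plate z-score of nuclear minus cytoplasmic receptor signal below a set negative limit, without overly bright fluorescence or cell loss, cut at about -3.5 in these data, passing the limit was not always enough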;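 further: z-score of nuclear minus cytoplasmic ring GR-EGFP intensity difference per well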
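Also added – dexamethasone, 1.0 µM final · Buffer or medium – tet-free, stripped-serum medium · Schedule – induction 48 h, compound 1 h, agonist 30 min · Detection – formaldehyde fixation, Hoechst nuclear stain, 10x automated fluorescence imaging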
MT stabilizer: microtubule stabilizers in HeLa cells; % tubulin-high responders, % at 10 µM; actives 0.83% (n = 200,000); HeLa tubulin immunostaining HCS, 24 h; share of cells brighter than vehicle mean+2SD; AID 2205;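 active means plate Z-score above 3 for both tubulin-high and condensed-nucleus cell shares, with cell loss under 80%, at 10 µM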;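 further: anti alpha tubulin signal scored within the nucleus-defined area of each cell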
A number is an active result; . = inactive; / = no result given; + = active, no number. An excerpt weighted towards active compounds, which were near 12% of everything screened.

SMILES	b-catenin transl	L major viab	CHOP inhibitor	Autophagy mod	Dynein transport	MT stabilizer
CCOC(=O)C(NC(C)=O)C(OC(C)=O)c1cccc(N(CCO)CCO)c1 (stereo unspecified)	/	.	.	.	.	.
O=C(O)c1ccc(CS(=O)(=O)c2cccc(C(F)(F)F)c2)o1	.	.	.	.	.	.
CCOC(=O)CSC1=C(C#N)C(c2ccc(C)s2)CC(=O)N1 (stereo unspecified)	.	.	/	.	.	31
CCc1cc2cc3c(cc2nc1SCC(=O)Nc1cc(C)on1)OCO3	.	.	95	+	.	.
O=C(Nc1nnc(C2CC2)s1)C1Cc2ccccc2CN1S(=O)(=O)c1ccccc1F (stereo unspecified)	.	100	.	.	.	.
CC(Sc1nc2c(cc1C#N)CCCCC2)C(=O)O (stereo unspecified)	.	.	.	.	.	.
CN1C2C=C(N(CCc3ccccc3)C(=O)c3ccc(Cl)cc3)CC1CC2 (stereo unspecified)	.	.	.	.	.	.
CSc1cccc(NC(=S)N2CCCN(Cc3ccccc3F)C2)c1	.	76	.	.	.	.
Cc1ccccc1-c1noc(-c2cccs2)n1	.	.	90	.	.	.
Cn1c(CN2CCOCC2)nnc1SCC(=O)NCCc1ccccc1	.	.	.	.	.	.
CCOCCCNC(=O)CNC(=S)N(Cc1ccc(C)cc1)Cc1ccco1	.	.	.	.	.	.
COC(=O)[C@@]1(Cc2ccc(OC)cc2)[C@@H]2C(=CC(=O)[C@H]2CC(=O)C(=O)N(C)C)CN1C(=O)c1ccccc1	.	100	.	.	-4.8	.
O=C(CCc1nc(-c2ccccc2F)no1)Nc1ccc(Oc2ccccc2)cc1	.	.	.	.	.	24
COc1ccc(C)cc1NC(=S)NC(C)c1ccc(OC)c(OC)c1 (stereo unspecified)	.	54	.	.	.	.
CN1CCN(S(=O)(=O)c2cnccc2N2CCN(c3cccc(Cl)c3)CC2)CC1	/	.	.	.	.	.
CCN(CC)CCCN(C(C)=O)c1nc(-c2cc(OC)ccc2OC)cs1	.	100	.	.	.	.
COc1cccc(-n2nnc3c(=O)n(CC(=O)N4CCC(C)CC4)cnc32)c1	.	.	.	.	.	.
Cc1ccc(C(C)C)c(OCC(=O)N/N=C/c2cccn2C)c1	.	/	96	/	.	/
COC(=O)c1cc(=O)n(Cc2ccc3c(c2)OCO3)c(=Nc2ccc(F)cc2)s1	/	87	.	.	.	.
COc1cc(OC)c(OC)cc1CNCCNC(=O)c1nonc1N	.	.	.	.	.	.
CC1=C(C)C(=O)NC(Nc2nc(C)c3cc(C)cc(C)c3n2)N1 (stereo unspecified)	/	100	/	+	.	.
CCn1c2ccccc2c2cc(/C=N/O)ccc21	.	.	.	.	.	.
O=C(N/N=C/c1ccccc1O)c1cc(=O)[nH]c2ccccc12	.	99.0	.	.	.	.
Nc1cc(Nc2ccc(Br)cc2)nc(N)n1	.	/	.	/	.	/
COc1ccc(NC(=O)Cc2coc3ccc4ccccc4c23)cc1S(=O)(=O)N1CCOCC1	.	78	.	.	.	.
SMILES	b-catenin transl	L major viab	CHOP inhibitor	Autophagy mod	Dynein transport	MT stabilizer
Cc1ccc(C)c(N=Cc2cc3c(cc2[N+](=O)[O-])OCO3)c1	/	.	81	.	.	.
O=c1c(-c2cnn(-c3ccccc3)c2)coc2cc(O)ccc12	.	96	.	.	.	.
NNC(=O)[C@H]1C[C@@H]1c1ccccc1	.	.	.	.	.	.
COc1ccccc1NC(=O)c1cc(S(=O)(=O)N2CCC3(CC2)OCCO3)ccc1F	.	.	.	.	.	.
c1ccc2nc(N3CCN(Cc4ccc5c(c4)OCO5)CC3)cnc2c1	.	.	.	.	.	.
Cc1no[n+]([O-])c1COc1cccc(/C=C2\N=C(c3ccccc3)OC2=O)c1	.	63.9	.	.	.	.
O=c1c2ccccc2nc(-c2ccccc2)n1CCCN1CCOCC1	.	.	.	.	.	.
O=C(N/N=C/c1cccc(Br)c1)c1ccc(Br)cc1	.	.	.	.	.	.
CN(C)c1ccc(C(=S)N2CCN(Cc3ccccc3)CC2)cc1	.	.	.	.	.	.
Cc1ccc(S(=O)(=O)NCC(=O)N(CC(=O)NC2CCCCC2)CC2CCCO2)cc1 (stereo unspecified)	.	.	.	.	.	.
C[C@@H]1NC(=O)c2cc([N+](=O)[O-])cc(I)c2NCCCC[C@@H](C(N)=O)NC(=O)[C@H](CCC(=O)O)NC1=O	/	.	.	.	.	.
CC(C)(CN1CCN(Cc2ccccc2)CC1)NS(=O)(=O)c1ccc(Cl)cc1	.	/	.	/	.	/
Cc1ccc(NC(=S)N2CCC(c3ccc(C)cc3)C2)cc1 (stereo unspecified)	.	.	.	.	.	.
c1ccc(-c2noc(-c3ccc4ccccc4c3)n2)nc1	/	.	92.6	.	.	.
CCOC(=O)c1ccc(NC(=O)CN2C(=O)NC3(CCC(C)CC3)C2=O)cc1 (stereo unspecified)	.	.	.	.	.	.
O=C(Nc1ccc(C(F)(F)F)cc1)c1cnc(N2CCN(c3ccccn3)CC2)c2ccccc12	.	.	81.2	.	.	.
Cc1noc(C(F)(F)F)c1C(=O)NNC(=O)c1ccccc1	.	/	.	/	.	/
COc1ccccc1/C=N/NC(=O)c1cccc(OC(F)(F)C(F)F)c1	.	.	.	.	.	.
CC1=C(C(=O)OC(C)(C)C)C(c2cccs2)NC(=O)N1 (stereo unspecified)	.	69	.	.	.	.
CCNc1c2c(nc3ccccc13)CC(C)(C)CC2=O	.	58	.	.	.	.
Cc1ccc(NC(=O)CC(NCC2CCCO2)C(=O)O)cc1C (stereo unspecified)	.	.	.	.	.	.
Cc1ccc2oc(=O)c3cnn(CC(=O)N(CCN(C)C)Cc4ccco4)c3c2c1	/	.	.	.	.	.
Cn1nc(C(=O)OCC(=O)Nc2ccc3ccccc3c2)c2ccccc2c1=O	.	.	.	.	.	.
CC1(C)C2CCC(C2)C1(C)NC(=O)CNC1CCCCC1 (stereo unspecified)	.	.	.	.	.	.
COC(=O)[C@@]1(Cc2ccc(F)cc2)[C@H]2c3cc(C(=O)N4CCCC4)n(CCc4c[nH]c5ccc(OC)cc45)c3C[C@H]2CN1C(=O)c1ccccc1	.	79	.	.	.	.
CCOC(=O)C1=C(c2ccccc2)NC(=S)NC1c1ccc(Cl)c([N+](=O)[O-])c1 (stereo unspecified)	.	58	.	.	.	.
Cc1ccc2cc(C(c3nnnn3C3CCCC3)N(Cc3cccnc3)Cc3ccco3)c(=O)[nH]c2c1 (stereo unspecified)	/	.	.	.	.	.
CCOC(=O)C1=C(C)NC(C)=C(C(=O)OCC)C1C(=O)OCC(=O)c1ccc2c(c1)OCCO2	.	65	.	.	.	.
CCOc1c2ccc(C(=O)NCC34CC5CC(CC(C5)C3)C4)cc2nn1CC	.	86	.	.	.	.
